# Bioassay records (PubChem BioAssay)
# Diaphorase act: counter-screen for diaphorase-based assays: diaphorase activators and chemical reducers. Diaphorase/resazurin coupled assay, resorufin fluorescence, 16 min; active compounds read high; 1 = vehicle wells, 0 = NADH-free wells. activation factor at 20 µM. hit rate 0.005% among 190,000;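 active = diaphorase activity raised at least twofold by the compound at 20 µM; inactive = activation factor below 2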
#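 Assay system: Purified diaphorase enzyme from Clostridium kluyveri | Amount: Enzyme 0.07 U/mL final | Dosing: Compound 20 µM once, DMSO 1% | Timing: 16 min reaction at room temperature | Detection: Fluorescence, excitation 544 nm and emission 590 nm | Evaluation: Higher resorufin formation from activation or reduction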
# KCC2 mod: modulators of human KCC2 chloride dependent transport; Q9H2X9; KCC2 cells, thallium flux FluoZin-2 fluorescence; B-score of Tl+ flux slope (higher = more flux/activation; lower = inhibition) at 10 µM; hit rate 2.2% among 190,000;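 active = thallium flux slope and its plate-corrected score both differing from the plate sample mean at a set confidence after two filtering rounds, in either direction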;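 also: slope of fluorescence scaled to starting intensity during 10 to 20 s after thallium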
# Target sequence (Q9H2X9 whole entry, looked up): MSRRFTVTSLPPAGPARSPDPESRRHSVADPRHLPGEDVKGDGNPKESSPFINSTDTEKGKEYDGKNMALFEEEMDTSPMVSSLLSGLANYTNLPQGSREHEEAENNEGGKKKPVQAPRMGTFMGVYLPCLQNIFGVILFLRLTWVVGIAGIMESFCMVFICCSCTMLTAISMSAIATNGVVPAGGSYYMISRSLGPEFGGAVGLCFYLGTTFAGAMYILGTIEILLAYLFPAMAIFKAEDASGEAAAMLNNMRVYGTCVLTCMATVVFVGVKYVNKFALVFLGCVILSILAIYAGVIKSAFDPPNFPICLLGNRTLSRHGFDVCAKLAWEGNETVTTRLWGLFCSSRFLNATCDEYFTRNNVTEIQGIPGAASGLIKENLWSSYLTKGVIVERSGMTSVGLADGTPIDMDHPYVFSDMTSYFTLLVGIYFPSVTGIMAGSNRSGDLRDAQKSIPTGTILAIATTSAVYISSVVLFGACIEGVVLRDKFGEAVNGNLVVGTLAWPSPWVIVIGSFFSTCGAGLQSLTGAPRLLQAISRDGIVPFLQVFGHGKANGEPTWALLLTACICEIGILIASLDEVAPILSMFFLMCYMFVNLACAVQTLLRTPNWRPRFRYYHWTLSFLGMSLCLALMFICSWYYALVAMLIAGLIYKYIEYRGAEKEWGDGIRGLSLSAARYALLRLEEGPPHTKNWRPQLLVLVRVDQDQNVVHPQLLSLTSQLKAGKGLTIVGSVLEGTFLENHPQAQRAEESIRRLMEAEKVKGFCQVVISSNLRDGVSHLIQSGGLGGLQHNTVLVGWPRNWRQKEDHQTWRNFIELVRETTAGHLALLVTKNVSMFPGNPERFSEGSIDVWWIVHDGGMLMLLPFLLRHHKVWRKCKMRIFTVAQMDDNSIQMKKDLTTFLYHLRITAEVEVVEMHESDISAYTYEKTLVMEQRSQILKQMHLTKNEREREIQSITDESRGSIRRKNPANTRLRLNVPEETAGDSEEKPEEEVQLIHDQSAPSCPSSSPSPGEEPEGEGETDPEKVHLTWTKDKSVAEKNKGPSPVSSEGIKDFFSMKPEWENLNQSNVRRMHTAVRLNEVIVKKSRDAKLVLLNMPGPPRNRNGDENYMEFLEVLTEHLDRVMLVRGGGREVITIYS
# WT yeast gro inh: growth inhibition of WT yeast, mitochondrial fusion screen; inhibition, % at 10 µM; AID 1362; hit rate 2.1% among 190,000; mitochondrial fusion phenotypic screen, WT strain; in the data active = inhibition above about 58%; tested in S. cerevisiae
# ROMK primary: modulators of human ROMK potassium channel. P48048. Tet-inducible ROMK, thallium flux fluorescence; actives lie on both sides. B-score at 10 µM. hit rate 2% among 130,000. AID 1918;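 active = signal ratio slope over the read window, or its plate-corrected B-score, at least 3 SD from the plate mean, either direction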;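 also: B-score of the F/F0 ratio slope over 7 to 12 s after thallium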
# Diaph inh CS: diaphorase inhibition or chemical oxidation counter-screen. diaphorase resazurin-to-resorufin fluorescence, NADH, 16 min; bacterial (C. kluyveri) enzyme, not human. inhibition, % at 20 µM. hit rate 0.69% among 190,000;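 active = primary screen inhibition at 20 µM above a set limit, cut at about 50% in these data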
#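 Test system: diaphorase enzyme from Clostridium kluyveri; amount: diaphorase at 0.14 U/mL in enzyme working solution; detection: fluorescence of resorufin formed from resazurin, Ex 544/Em 590 nm; times: reaction incubation of 16 min at room temperature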
# Lmaj promast: reduces viability of Leishmania major promastigotes; resazurin fluorescence viability; inhibition, % at 10 µM; hit rate 9% among 200,000; in the data active = inhibition above about 50%;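 also: promastigotes grown with compound for 44 hours at 28 °C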
# Numbers stand for hits; - = inactive; . = no result given. Rows were chosen to be rich in hits. Some 12% of all compounds tested hit in one or more screens of this group.
SMILES,Diaphorase act,KCC2 mod,WT yeast gro inh,ROMK primary,Diaph inh CS,Lmaj promast
N#CC1=C(N)N(c2ncn[nH]2)C2=C(C(=O)CCC2)C1c1ccccc1 (configuration not stated),-,-,-,-,-,-
c1ccc2c(c1)oc1c(NCCCN3CCOCC3)ncnc12,-,-,-,.,-,96
COc1cccc(C2c3c(-c4ccccc4O)n[nH]c3C(=O)N2Cc2ccco2)c1 (configuration not stated),.,-,.,.,.,.
Fc1ccc(N2CCN(C(c3cccs3)c3nnnn3CCc3ccccc3)CC2)cc1 (configuration not stated),-,-,-,.,-,70.5
CCCn1nc(Oc2nc(N(C)C)nc(N(C)C)n2)ccc1=O,.,-,-,-,.,-
ClC1(Cl)CC1Cn1cnc2ccccc21 (configuration not stated),-,.,-,.,-,-
COc1ccccc1NC(=O)CN1CCN(CC(=O)Nc2ccc3c(c2)OCCO3)CC1,-,-,-,.,-,55
CC(=O)Nc1cc(C)nn1-c1nc(C)cc(C)n1,-,-,-,-,-,-
O=C(c1ccc(Cl)cc1)N1CCC(c2nc(-c3cccs3)no2)CC1,-,-,-,.,-,87.0
COc1cc(OC)cc(C(=O)NNC(=O)c2ccccn2)c1,-,-,-,.,-,93
COc1cccc(C(=O)C2CCCN(Cc3cccn3-c3ccccn3)C2)c1 (configuration not stated),-,-,-,-,-,-
COc1ccc(Cn2nnnc2C(c2ccccc2)N2CCN(C3CCCC3)CC2)cc1 (configuration not stated),-,-,-,.,-,-
COc1cc(C(=O)ON=C2C=C(C)C(=O)C(C)=C2)cc(OC)c1OC,-,-,-,-,-,89
O=C(NCCc1cccs1)C1CC(c2ccccc2[N+](=O)[O-])=NO1 (configuration not stated),-,-,-,-,-,-
O=C(NCCc1c[nH]c2ccccc12)C(=O)NCC1OCCN1S(=O)(=O)c1cc(F)ccc1F (configuration not stated),.,-,.,-,.,.
O=C(c1ccco1)N1CCN(C(=O)c2ccc(COc3ccc4c(c3)CCC4)o2)CC1,-,-,-,.,-,83
CC1CCCN(S(=O)(=O)c2ccc(C(=O)Nc3nnc(-c4ccccc4Cl)o3)cc2)C1 (configuration not stated),-,21,-,.,-,100
CCOC(=O)c1sc2nc(CSc3nc4ccccc4n3CC)[nH]c(=O)c2c1C,-,-,-,.,-,-
COc1ccc(NS(=O)(=O)c2ccc(OC)c(N(C)S(=O)(=O)c3ccc(Cl)cc3)c2)cc1,-,.,-,.,-,100
COC1CCCN(C(=O)c2ccc(OC3CCN(CCc4ccccc4)CC3)cc2)C1 (configuration not stated),-,-,-,-,-,-
CC(C)c1ccc(-c2nn(-c3ccccc3)cc2C2C(C#N)=C(N)OC3=C2C(=O)CC(C)(C)C3)cc1 (configuration not stated),-,-,-,.,-,77
Cc1noc(C)c1S(=O)(=O)Nc1ccc(C(=O)NC2CCCCC2C)cc1 (configuration not stated),-,-,-,.,-,-
Cc1ccc(CN2CCN(/N=C/c3cc(Br)cc(Br)c3O)CC2)cc1,-,-,-,-,-,50.8
Cc1nc(-c2nc(CC(=O)NNC(=O)c3ccc(Cl)cc3)cs2)cs1,.,-,.,-,.,.
O=c1[nH][nH]cc1C=Nc1ccccc1Cl,-,-,-,-,-,-
SMILES,Diaphorase act,KCC2 mod,WT yeast gro inh,ROMK primary,Diaph inh CS,Lmaj promast
O=C(NC(=S)Nc1ccccc1N1CCCC1)c1ccc([N+](=O)[O-])cc1,-,42,-,-,-,-
O=C(Nc1cccc2ccccc12)c1nn(C23CC4CC(CC(C4)C2)C3)cc1[N+](=O)[O-],-,.,-,-,-,80.6
CC1C/C(=N\NC(=S)NCc2ccccc2)CC(C)(C)C1 (configuration not stated),-,-,64.2,-,-,99.2
O=C(N=Nc1c(O)[nH]c2ccc(Br)cc12)c1ccccc1-n1cccc1,-,-,83,-,-,-
CN(Cc1ccccc1)C(=O)C1CCN(Cc2ccc(F)cc2)CC1,-,-,-,-,-,89
CC1=C(C(=O)Nc2ccccc2)C(c2ccncc2)C(C#N)=C(SCC(=O)Nc2ccccc2)N1 (configuration not stated),-,-,-,.,-,99
O=C(c1cc2n(n1)C(C(F)(F)F)CC(c1ccco1)N2)N1CCN(c2ccccn2)CC1 (configuration not stated),-,-,-,-,-,-
